Test results published in ChEMBL document CHEMBL4811275, “Iodinated 1,2-diacylhydrazines, benzohydrazide-hydrazones and their analogues as dual antimicrobial and cytotoxic agents” (Bioorg Med Chem, 2021).
Converted amounts (≈) assume the structure as drawn. The source made the active and inactive calls. The calls are words filed in the database; no cut-off is given here.

What was measured:
[1] = test system: Trichophyton interdigitale; test: Antifungal activity against Trichophyton interdigitale ATCC 9533 assessed as reduction in fungal growth incubated for 120 hrs by broth microdilution method; type: functional
How it was run: (§1)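 Broth microdilution per EUCAST (yeasts and moulds), modified: twofold dilutions from DMSO (final ≤1% v/v) in RPMI-1640 with L-glutamine, 2% glucose, MOPS-buffered pH 7.0; scale from 0.49 µM. Static, dark, humidified, 35 ± 2 °C for 24 and 48 h (Trichophyton interdigitale 72 and 120 h). MIC = complete visible inhibition by eye; duplicates within one dilution step.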

Enterococcus faecalis [2] = test: Antibacterial activity against Enterococcus faecalis ATCC 29212 assessed as reduction in bacterial growth incubated for 24 hrs by broth microdilution method; type: functional
How it was run: (§2)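 Cation-adjusted Mueller-Hinton broth microdilution per EUCAST, modified; compounds from DMSO stocks, final DMSO ≤1% v/v; scale starting from 0.49 µM. Static incubation at 35 ± 2 °C, dark, humidified, read at 24 and 48 h. MIC = lowest concentration with no visible growth by eye; duplicates, parallel readings within one dilution step; growth and medium/DMSO controls included.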

[3] = test system: Staphylococcus epidermidis; test: Antibacterial activity against Staphylococcus epidermidis ATCC 12228 assessed as reduction in bacterial growth incubated for 24 hrs by broth microdilution method; type: functional; how it was run: as §2
[4] = test system: Staphylococcus epidermidis; test: Antibacterial activity against Staphylococcus epidermidis ATCC 12228 assessed as reduction in bacterial growth incubated for 48 hrs by broth microdilution method; type: functional; how it was run: as §2
[5] = test system: Trichophyton interdigitale; test: Antifungal activity against Trichophyton interdigitale ATCC 9533 assessed as reduction in fungal growth incubated for 72 hrs by broth microdilution method; type: functional; how it was run: as §1
Escherichia coli [6] = test: Antibacterial activity against Escherichia coli ATCC 25922 assessed as reduction in bacterial growth incubated for 48 hrs by broth microdilution method; type: functional; how it was run: as §2
Staphylococcus aureus [7] = test: Antibacterial activity against methicillin-resistant Staphylococcus aureus ATCC 43300 assessed as reduction in bacterial growth incubated for 24 hrs by broth microdilution method; type: functional
How it was run: (§3)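 EUCAST-based broth microdilution in cation-adjusted Mueller-Hinton broth. DMSO stocks, final DMSO ≤1% v/v, concentration scale starting from 0.49 µM. Static incubation at 35 ± 2 °C, dark and humidified. Run in duplicate, accepted only if parallel MICs differ by at most one dilution step. MIC is the lowest concentration with no visible growth by naked eye.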

Lichtheimia corymbifera [8] = test: Antifungal activity against Lichtheimia corymbifera CCM 8077 assessed as reduction in fungal growth incubated for 24 hrs by broth microdilution method; type: functional; how it was run: as §1
Escherichia coli [9] = test: Antibacterial activity against Escherichia coli ATCC 25922 assessed as reduction in bacterial growth incubated for 24 hrs by broth microdilution method; type: functional; how it was run: as §2
Staphylococcus aureus [10] = test: Antibacterial activity against methicillin-resistant Staphylococcus aureus ATCC 43300 assessed as reduction in bacterial growth incubated for 48 hrs by broth microdilution method; type: functional; how it was run: as §3
Lichtheimia corymbifera [11] = test: Antifungal activity against Lichtheimia corymbifera CCM 8077 assessed as reduction in fungal growth incubated for 48 hrs by broth microdilution method; type: functional; how it was run: as §1
Candida parapsilosis [12] = test: Antifungal activity against Candida parapsilosis ATCC 22019 assessed as reduction in fungal growth incubated for 48 hrs by broth microdilution method; type: functional; details: Lodderomyces parapsilosis; how it was run: as §1
Staphylococcus aureus [13] = test: Antibacterial activity against Staphylococcus aureus ATCC 29213 assessed as reduction in bacterial growth incubated for 48 hrs by broth microdilution method; type: functional; how it was run: as §2
Candida albicans [14] = test: Antifungal activity against Candida albicans ATCC 24443 assessed as reduction in fungal growth incubated for 48 hrs by broth microdilution method; type: functional; how it was run: as §1
Staphylococcus aureus [15] = test: Antibacterial activity against Staphylococcus aureus ATCC 29213 assessed as reduction in bacterial growth incubated for 24 hrs by broth microdilution method; type: functional; how it was run: as §2
Pichia kudriavzevii [16] = test: Antifungal activity against Candida krusei ATCC 6258 assessed as reduction in fungal growth incubated for 24 hrs by broth microdilution method; type: functional; how it was run: as §1
Candida parapsilosis [17] = test: Antifungal activity against Candida parapsilosis ATCC 22019 assessed as reduction in fungal growth incubated for 24 hrs by broth microdilution method; type: functional; details: Lodderomyces parapsilosis; how it was run: as §1
HepG2 = test: Cytotoxicity against human HepG2 cells assessed as reduction in cell viability incubated for 24 hrs by cell-titer 96 aqueous one solution cell proliferation assay; type: functional, cell-based; details: HepG2, 24 h
Enterococcus faecalis [18] = test: Antibacterial activity against Enterococcus faecalis ATCC 29212 assessed as reduction in bacterial growth incubated for 48 hrs by broth microdilution method; type: functional; how it was run: as §2
Pichia kudriavzevii [19] = test: Antifungal activity against Candida krusei ATCC 6258 assessed as reduction in fungal growth incubated for 48 hrs by broth microdilution method; type: functional; how it was run: as §1
Candida albicans [20] = test: Antifungal activity against Candida albicans ATCC 24443 assessed as reduction in fungal growth incubated for 24 hrs by broth microdilution method; type: functional; how it was run: as §1
HK-2 = test: Cytotoxicity against human HK-2 cells assessed as reduction in cell viability incubated for 24 hrs by cell-titer 96 aqueous one solution cell proliferation assay; type: cell-based; details: HK-2, 24 h
Staphylococcus aureus [21] = test: Antibacterial activity against methicillin-susceptible Staphylococcus aureus CCM 4223 assessed as reduction in bacterial growth measured for 24 to 48 hrs by broth microdilution method; type: functional, organism-based; details: time 24-48 hrs; how it was run: as §2
Pseudomonas aeruginosa = test: Antibacterial activity against Pseudomonas aeruginosa ATCC 27853 assessed as reduction in bacterial growth measured for 24 to 48 hrs by broth microdilution method; type: functional, organism-based; details: time 24-48 hrs; how it was run: as §2
Serratia marcescens = test: Antibacterial activity against clinical isolate Serratia marcescens assessed as reduction in bacterial growth measured for 24 to 48 hrs by broth microdilution method; type: functional, organism-based; details: time 24-48 hrs; how it was run: as §2
Klebsiella pneumoniae = test: Antibacterial activity against Klebsiella pneumoniae ATCC 10031 assessed as reduction in bacterial growth measured for 24 to 48 hrs by broth microdilution method; type: functional, organism-based; details: time 24-48 hrs; how it was run: as §2
Pichia kudriavzevii [22] = test: Antifungal activity against Candida krusei ATCC 6258 assessed as reduction in fungal growth incubated for 48 hrs by broth microdilution method based spectrophotometric analysis; type: functional
Lichtheimia corymbifera [23] = test: Antifungal activity against Lichtheimia corymbifera CCM 8077 assessed as reduction in fungal growth incubated for 24 hrs by broth microdilution method based spectrophotometric analysis; type: functional
[24] = test system: Trichophyton interdigitale; test: Antifungal activity against Trichophyton interdigitale ATCC 9533 assessed as reduction in fungal growth incubated for 120 hrs by broth microdilution method based spectrophotometric analysis; type: functional
Candida parapsilosis [25] = test: Antifungal activity against Candida parapsilosis ATCC 22019 assessed as reduction in fungal growth incubated for 24 hrs by broth microdilution method based spectrophotometric analysis; type: functional; details: Lodderomyces parapsilosis
Pichia kudriavzevii [26] = test: Antifungal activity against Candida krusei ATCC 6258 assessed as reduction in fungal growth incubated for 24 hrs by broth microdilution method based spectrophotometric analysis; type: functional
Candida parapsilosis [27] = test: Antifungal activity against Candida parapsilosis ATCC 22019 assessed as reduction in fungal growth incubated for 48 hrs by broth microdilution method based spectrophotometric analysis; type: functional; details: Lodderomyces parapsilosis
Candida albicans [28] = test: Antifungal activity against Candida albicans ATCC 24443 assessed as reduction in fungal growth incubated for 24 hrs by broth microdilution method based spectrophotometric analysis; type: functional
[29] = test system: Trichophyton interdigitale; test: Antifungal activity against Trichophyton interdigitale ATCC 9533 assessed as reduction in fungal growth incubated for 72 hrs by broth microdilution method based spectrophotometric analysis; type: functional
Lichtheimia corymbifera [30] = test: Antifungal activity against Lichtheimia corymbifera CCM 8077 assessed as reduction in fungal growth incubated for 48 hrs by broth microdilution method based spectrophotometric analysis; type: functional
Candida albicans [31] = test: Antifungal activity against Candida albicans ATCC 24443 assessed as reduction in fungal growth incubated for 48 hrs by broth microdilution method based spectrophotometric analysis; type: functional

| Structure (SMILES) | MIC (Enterococcus faecalis [2]) | MIC [3] | MIC [4] | MIC (Escherichia coli [6]) | MIC (Staphylococcus aureus [7]) | MIC (Escherichia coli [9]) | MIC (Staphylococcus aureus [10]) | MIC (Staphylococcus aureus [13]) | MIC (Staphylococcus aureus [15]) | IC50 (HepG2) | MIC (Enterococcus faecalis [18]) | further results |
| --- | --- | --- | --- | --- | --- | --- | --- | --- | --- | --- | --- | --- |
| O=C(NNCc1cc(I)cc(I)c1O)c1ccc(F)cc1 | 31.2 µM (≈ 16 µg/mL) | 62.5 µM (≈ 32 µg/mL) | 62.5 µM (≈ 32 µg/mL) | > 500 µM | 62.5 µM (≈ 32 µg/mL) | > 500 µM | 125 µM (≈ 64 µg/mL) | 125 µM (≈ 64 µg/mL) | 62.5 µM (≈ 32 µg/mL) | 52.2 µM | 62.5 µM (≈ 32 µg/mL) | MIC [1]: 31.2 µM (≈ 16 µg/mL); MIC [5]: 15.6 µM (≈ 8 µg/mL); MIC (Lichtheimia corymbifera [8]): 15.6 µM (≈ 8 µg/mL); MIC (Lichtheimia corymbifera [11]): 31.2 µM (≈ 16 µg/mL); MIC (Candida parapsilosis [12]): > 125 µM; MIC (Candida albicans [14]): > 125 µM; MIC (Pichia kudriavzevii [16]): > 125 µM; MIC (Candida parapsilosis [17]): > 125 µM; MIC (Pichia kudriavzevii [19]): > 125 µM; MIC (Candida albicans [20]): 125 µM (≈ 64 µg/mL) |
| O=C(NNC(=O)c1cc(I)cc(I)c1O)c1ccc(I)cc1 | 125 µM (≈ 79.2 µg/mL) | 62.5 µM (≈ 39.6 µg/mL) | 125 µM (≈ 79.2 µg/mL) | > 250 µM | 125 µM (≈ 79.2 µg/mL) | > 250 µM | 250 µM (≈ 158 µg/mL) | 250 µM (≈ 158 µg/mL) | 250 µM (≈ 158 µg/mL) | 25.1 µM | 250 µM (≈ 158 µg/mL) | IC50 (HK-2): > 100 µM |
| O=C(N/N=C/c1cc(I)cc(I)c1O)c1ccc(O)cc1 | 250 µM (≈ 127 µg/mL) | 62.5 µM (≈ 31.8 µg/mL) | 125 µM (≈ 63.5 µg/mL) | 250 µM (≈ 127 µg/mL) | 62.5 µM (≈ 31.8 µg/mL) | 250 µM (≈ 127 µg/mL) | 62.5 µM (≈ 31.8 µg/mL) | 62.5 µM (≈ 31.8 µg/mL) | 31.2 µM (≈ 15.9 µg/mL) | 19.2 µM | 250 µM (≈ 127 µg/mL) | Activity (Staphylococcus aureus [21]): Active; Activity (Pseudomonas aeruginosa): inactive; Activity (Serratia marcescens): inactive; Activity (Klebsiella pneumoniae): inactive |
| OC(Cn1cncn1)(Cn1cncn1)c1ccc(F)cc1F [FLUCONAZOLE] |  |  |  |  |  |  |  |  |  |  |  | MIC (Pichia kudriavzevii [22]): > 104 µM; MIC (Lichtheimia corymbifera [23]): > 104 µM; MIC [24]: 52.2 µM (≈ 16 µg/mL); MIC (Candida parapsilosis [25]): 3.3 µM (≈ 1.01 µg/mL); MIC (Pichia kudriavzevii [26]): > 104 µM; MIC (Candida parapsilosis [27]): 3.3 µM (≈ 1.01 µg/mL); MIC (Candida albicans [28]): 6.5 µM (≈ 1.99 µg/mL); MIC [29]: 52.2 µM (≈ 16 µg/mL); MIC (Lichtheimia corymbifera [30]): > 104 µM; MIC (Candida albicans [31]): 6.5 µM (≈ 1.99 µg/mL) |
